Data reported in ChEMBL document CHEMBL4513216, “Probing the Open Global Health Chemical Diversity Library for Multistage-Active Starting Points for Next-Generation Antimalarials” (ACS Infect Dis, 2020).

Test: Toxicity liver stage against HepG2, at 10uM
Type: cell-based
Set-up: test concentration 10 uM, cell line HepG2-A16-CD81EGFP
Settings: human, HepG2-A16-CD81EGFP cells; read-out: INHIBITION
Outline: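 Uninfected HepG2-A16-CD81EGFP cells, 3 × 10^3 per well, 1536-well, plated on prespotted compound at 10 μM final, parasite-free screening media added to match infected plates; puromycin 10 μM positive, DMSO 0.5% negative; run in parallel with 48 h PbLuc assay at 37 °C, 5% CO2; viability by CellTiter-Glo luminescence, normalized to controls.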

| Compound | cytotoxicity at 10 µM |
| --- | --- |
| Cc1ccc(CNC2(Cc3cc(CC(C)C)on3)COC2)o1 | -2.07% |
| F[C@@H]1CN(CC2CC2)C[C@@H]1OCc1nc2ccccc2[nH]1 | -1.34% |
| CS(=O)(=O)N1CCN2C(=O)N(C3CCOCC3)C[C@H]2C1 | 5.76% |
| CC(=O)N[C@H]1C[C@@H](c2nc(-c3ccc4c(c3)OCO4)no2)N(C)C1 | -2.92% |
| O=C(COc1ccccc1F)NCC(O)(c1ccccc1)C1CC1 (stereo unspecified) | -3.68% |
| COCC(=O)N1CCC2(CCC(C(=O)N3CCCC3)O2)CC1 (stereo unspecified) | -1.63% |
| Cc1cccc(CN2CCC3(CCN(c4ncccn4)C3)C2=O)c1 (stereo unspecified) | 1.44% |
| CN(C)CCN1CCC2(CCN(C(=O)c3cccnc3)CC2)C1=O | 2.61% |
| COCC(=O)N1CC[C@@H]2O[C@@H](COCC3CCOCC3)CC[C@@H]21 | 0.718% |
| O=C(Cc1ccsc1)NC1CCc2c(ccc(=O)n2CC2CC2)C1 (stereo unspecified) | 8.88% |
| O=C(c1ccnnc1)N1CCCn2nnc(COCC3CC3)c2C1 | 7.95% |
| COCCN1Cc2ccnn2CC(COCc2cccnc2)C1 (stereo unspecified) | -131% |
| CNC(=O)c1cc2c(nc1NCC(C)C)CCN(S(=O)(=O)N(C)C)CC2 | -151% |
| CCCS(=O)(=O)N1CCC2(CC(C(=O)NCc3cccnc3)=NO2)C1 (stereo unspecified) | -4.51% |
| COCC(=O)N1CCC2(CC(C(=O)NCc3cccnc3)=NO2)C1 (stereo unspecified) | -1.34% |
| Fc1cccc(N2CCOC3(CCCN(c4nncs4)C3)C2)c1 (stereo unspecified) | 4% |
| O=c1ccc(-c2ccccc2F)nn1CN1CCCCCC1 | 5.76% |
| Cc1cccc(Cl)c1NC(=O)Cn1cc(C(=O)O)ccc1=O | -1.35% |
| CN(C)S(=O)(=O)N1CCC(Oc2ccc(C#N)cn2)CC1 | 4.16% |
| COc1ccc(-c2n[nH]cc2C2SCC(=O)Nc3[nH]ncc32)cc1 (stereo unspecified) | -1.33% |
| CCC1=N[C@@]2(CC[C@@H]3CN(C(=O)NCC(C)C)C[C@@H]32)C(=O)N1CC(C)C | -3.64% |
| CCN1C(=O)C2(CCOCC2)c2cc(NC(=O)c3ccco3)ccc21 | -10.3% |
| O=C(c1ccc2[nH]ccc2c1)N1CCn2cnc(COCC3CC3)c2C1 | 5.22% |

| Compound | cytotoxicity at 10 µM |
| --- | --- |
| Cc1c(CCC(=O)Nc2ccc(Cl)cn2)cnn1C | 0.678% |
| CCn1nccc1CNC(=O)C1CC1 | -12.2% |
| COc1ccc(-c2cc3cccn(CC(=O)N4CCOCC4)c-3n2)cc1 | -7.26% |
| Cc1cccc(C(=O)N2CCCC(Cc3cncc4ccccc34)C2)n1 (stereo unspecified) | -19% |
| O=C(CCC1CCCO1)N1CCc2nc(-c3cnccn3)nc(O)c2C1 (stereo unspecified) | -20.3% |
| N#CCCCS(=O)(=O)NC(=O)c1cccc(Cl)c1F | -2.8% |
| CC(SCCNS(=O)(=O)c1cnn(C)c1)c1cccc(F)c1 (stereo unspecified) | 17.3% |
| CC(=O)N1CCN(CCCSCc2ccccc2)CC1 | 1.64% |
| CC(C)c1ccc(OCCC(=O)NCCC(=O)N(C)C)cc1 | -4.37% |
| Cc1c(NC(=O)N(C)CCO)cccc1OC1CCCC1 | -0.172% |
| Cc1cc(NC(=O)Cn2ccc(=O)c3ccccc32)[nH]n1 | -146% |
| CNS(=O)(=O)c1ccccc1N1CCN(C(C)C(N)=O)CC1 (stereo unspecified) | 4.87% |
| COCCC1(CNC(=O)Nc2ccc(-n3nccn3)cc2)CCC1 | -2.99% |
| N#Cc1csc(CNCCOc2ncccc2Cl)c1 | 8.01% |
| O=C(NCC(F)(F)F)c1nnn(-c2ccccc2)c1C(F)(F)F | 4.39% |
| O=C(c1csc(-c2ccco2)n1)N(CC1CCOC1)C1CC1 (stereo unspecified) | -2.72% |
| CC(NC(=O)c1cccc(CN2CCN(C)CC2)c1)c1nccs1 (stereo unspecified) | -4.28% |
| COC(=O)CCC(=O)NC(C)Cc1ccccc1Br (stereo unspecified) | -6.66% |
| Cn1ncc(C(=O)OCC2CC(=O)N(c3ccccc3)C2)c1C(F)F (stereo unspecified) | 1.93% |
| Cc1cc(CN(C)C(=O)NCc2ccccn2)no1 | 1.62% |
| O=C(NCc1cc(Cl)ccn1)NCc1ccco1 | 8.5% |
| C[S+]([O-])c1nncn1CC(=O)c1ccc2c(c1)CCC2 (stereo unspecified) | -1.88% |
| COc1ccc(F)cc1C(=O)Nc1nnc(C)s1 | 11.1% |

| Compound | cytotoxicity at 10 µM |
| --- | --- |
| COc1ccc(C(=O)O)c(OCC(=O)NC(C)c2ccc(F)cc2)c1 (stereo unspecified) | 1.65% |
| COc1cc(Cl)c(NCc2c(C)noc2C)cc1OC | 8.77% |
| Cc1nc(CNC(=O)NC2CCCN(c3ncccn3)C2)cs1 (stereo unspecified) | -140% |
| CCC(=O)Nc1ccc2c(ccn2CCOC)c1 | 3.54% |
| COCc1csc(NC(=O)NCc2ncccc2C)n1 | -2.6% |
| O=S(=O)(c1ccc(Cl)cc1)N1CCC(OCc2ccccn2)C1 (stereo unspecified) | 1.48% |
| O=C(NCc1ccncc1)N1CCSCC1c1ccc(Cl)cc1 (stereo unspecified) | 1.6% |
| CSc1ccc(NC(=O)NCC(O)C2CC2)cc1F (stereo unspecified) | 6.32% |
| CC(C)NS(=O)(=O)c1ccccc1CNCc1cccc(O)c1 | -7.19% |
| CCC(c1ccccc1)N1CCN(C(=O)c2cc(C(N)=O)c[nH]2)CC1 (stereo unspecified) | 2.96% |
| CSc1ccc(CNc2ccccc2CN2CCC(O)CC2)cc1 | -4.75% |
| CCOc1cc(C(=O)N(C)C)ccc1NC(=O)c1ccsc1 | -0.587% |
| Cc1cc(N(Cc2ccon2)S(C)(=O)=O)ccc1Br | 4.51% |
| O=C(COc1ccccc1)N1CCCC1c1ccc[nH]1 (stereo unspecified) | -0.575% |
| COc1ccc(C(=O)CCc2nc(C3CC3)no2)cc1 | -2.31% |
| CCCc1cc(NC(=O)c2cc(N3CCNC3=O)c(F)cc2F)n[nH]1 | 12.3% |
| CCOC(=O)N1CCN(C(=O)Cc2c(C)nc(C)[nH]c2=O)CC1 | -6.31% |
| COc1cc(C)c(NC(=O)CCn2cccc2)cc1OC | 1.61% |
| CC(C)Cn1cc(NC(=O)N2CCOC(c3ccccc3)C2)cn1 (stereo unspecified) | 7.59% |
| CC(C)n1ncc2c1NC(=O)C(C#N)C21CCCC1 (stereo unspecified) | -4.1% |
| NC(=O)CN(C(=O)Cc1cccc(C(F)(F)F)c1)C1CCCC1 | 3.71% |
| CN(Cc1ccccn1)C(=O)CC1CCOc2ccccc21 (stereo unspecified) | 11.6% |
| CCNC(=O)NC(=O)CNc1cccc(C(=O)c2ccccc2)c1 | 3.18% |

| Compound | cytotoxicity at 10 µM |
| --- | --- |
| CCC(C)CNc1ccc2oc(COC)nc2c1 (stereo unspecified) | -22.4% |
| O=C(NCc1nnc2n1CCC2)N(Cc1ccco1)C1CC1 | -6.11% |
| COCCn1nc(C(=O)N2CCCC2c2cccc(F)c2)ccc1=O (stereo unspecified) | -5.5% |
| Cc1cn(CC(=O)NC2CCN(C(=O)C3CC3)CC2)c2ccccc12 | -3.57% |
| CN(C)C(=O)N1CCN(CCn2nc3ccccn3c2=O)CC1 | 0.562% |
| CCCS(=O)(=O)N1Cc2nccn2CC(Cn2cncn2)C1 (stereo unspecified) | -0.158% |
| Cn1ccc(-c2cc(C(=O)N3CCC(C(N)=O)CC3)c3ccccn23)n1 | -105% |
| COc1ccc2c(c1)OCC(C(=O)NCc1nc3c(s1)CCCC3)C2 (stereo unspecified) | -4.29% |
| CO[C@H]1CN(C(=O)c2ccc(-c3ccccc3)[nH]2)CC[C@H]1N | 3.64% |
| Cc1nc[nH]c1CN1CCN(C(=O)CN2CCCC2)[C@H]2CS(=O)(=O)C[C@H]21 | -7.21% |
| CCn1nc(C)c(CCNC(=O)C2CCCN(C3CCCC3)C2)c1C (stereo unspecified) | -9.34% |
| CCN1CCC(CNC(=O)C(c2ccccc2F)N(C)C)(N(C)C)CC1 (stereo unspecified) | -1.7% |
| O=S(=O)(N1CCOCC1)N1CCOC(CCc2ccccc2)C1 (stereo unspecified) | -2.55% |
| CCn1c(C)nnc1SCCNc1nc(C)ncc1S(C)(=O)=O | -4.19% |
| COc1ccc(OCc2nc(C(=O)NCCN3CCOCC3)co2)cc1 | 1.87% |
| CSCc1noc(CNS(=O)(=O)c2cccc(C(=O)NC3CC3)c2)n1 | -2.51% |
| Cn1ccnc1CN(CCO)C(=O)c1cnc2ccccc2c1 | 1.39% |
| COc1ccnc(CN2CCC(O)(c3ccc(C)cn3)CC2)c1OC | -138% |
| OC1(c2cn(C3CCN(C4CCSC4)CC3)nn2)CCCC1 (stereo unspecified) | 2.13% |
| CC(C)CCC1=NC2(CCN(C(=O)N3CCN(C)CC3)CC2)C(=O)N1 | -6.08% |
| Cc1csc(CCNC(=O)C2CCN(CC(N)=O)CC2)n1 | -5.26% |
| CC[C@@H](CO)NC(=O)c1coc(COc2ccc(OC)cc2)n1 | 15% |
| CCN1CC(C(=O)NCCOc2ccc3c(c2)OCO3)CC1=O (stereo unspecified) | -2.34% |

| Compound | cytotoxicity at 10 µM |
| --- | --- |
| CC(=O)N(C)CC(=O)NCC1CCN(c2cc(Cl)ccc2C)C1 (stereo unspecified) | -8.77% |
| CC(C)Cc1noc(CN2CCN(c3nccs3)CC2)n1 | 0.607% |
| CC(Cn1cccn1)NCc1nc(-c2cccs2)no1 (stereo unspecified) | -8.7% |
| Cc1cccc(-c2noc(CN3CCCC3Cn3cccn3)n2)c1 (stereo unspecified) | 1.68% |
| CNc1cc2c(nn1)CCN(C(=O)c1ccc(-n3nccc3C)cc1)C2 | -5.44% |
| CC1CCCN(Cc2c(C3CC3)n(CC(=O)N(C)C)c3ncccc23)C1 (stereo unspecified) | 4.04% |
| COCC1CC2(CCN(Cc3ccc(C)o3)CC2)CN1C(C)C (stereo unspecified) | -2.42% |
| CNC(=O)c1cc2c(nc1N(C)C)CCN(S(=O)(=O)CC(C)C)CC2 | -3.85% |
| O=C(NCC1CC1)[C@@H]1CCO[C@@H]2CCN(Cc3ccco3)C[C@H]21 | -4.93% |
| CCN1CCC2(CN(C(C)=O)CC23CCN(CC2CC2)CC3)C1=O (stereo unspecified) | 3.94% |
| COCCN1CCC2(CC1)CN(C(=O)c1cccs1)CCO2 | -14.1% |
| O=C(c1cc[nH]n1)N1CC[C@@H]2CN(Cc3ccccc3)S(=O)(=O)[C@@H]2CC1 | 4.35% |
| CCOCC(=O)N1CC[C@H]2OCC[C@@]2(COc2ncccc2F)C1 | -152% |
| Cc1cccc(CN2CCCn3c(nnc3Cn3cccn3)C2)n1 | -0.124% |
| COc1ccc(CN2CC[C@@H](O)[C@@H]2Cc2ccccc2)cc1 | 4.49% |
| c1ccc(OCc2n[nH]c3c2CN(CC2CC2)C3)nc1 | 7.49% |
| Cc1nc(CN2CCC3(CCN(c4ncc(F)cn4)C3)C2=O)cs1 (stereo unspecified) | 3.61% |
| Cc1ccc2c(c1)C1(CCNCC1)CC2NC(C)C (stereo unspecified) | -9.73% |
| CCC(=O)Nc1cccc(OCC(=O)N[C@@H]2C[C@@H]3CC[C@H]2C3)c1 | -1.03% |
